We go through one compound from ChEMBL document CHEMBL4308887, “Synthesis and biological evaluation of clovamide analogues with catechol functionality as potent Parkinson's disease agents in vitro and in vivo” (Bioorg Med Chem Lett, 2019).

Series [1] deals with SH-SY5Y. The experiment in a line: Neuroprotection against H2O2-induced cell death in human SH-SY5Y cells at 100 uM preincubated for 6 hrs followed by H2O2 addition and measured after 24 hrs by MTT assay relative to control. The format is functional. The gist of the method: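 Human SH-SY5Y neuroblastoma cells pretreated with compound at 100 μM for 6 h, then exposed to 600 μM H₂O₂ for 24 h; viability read by MTT and expressed as protection rate relative to untreated control. DMSO below 0.1% in all groups. Primary single-concentration screen; three independent experiments.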

Series [2] relates to SH-SY5Y. The series is described as follows: Neuroprotection against H2O2-induced toxicity in human SH-SY5Y cells assessed as LDH release at 1 uM preincubated for 6 hrs followed by H2O2 addition and measured after 24 hrs (reference value: 339.93 +/- 3.66 U/L). The format is functional.
The test system of series [3] is SH-SY5Y. The series is described as follows: Cytotoxicity against non-stimulated human SH-SY5Y cells assessed as effect on LDH release measured after 6 hrs. It counts as cell-based.
Series [4] relates to SH-SY5Y. The experiment in a line: Protection against H2O2-induced morphological changes in human SH-SY5Y cells at 1 to 10 uM preincubated for 6 hrs followed by H2O2 addition and measured after 24 hrs by inverted microscopic analysis. It counts as functional, cell-based. The gist of the method:
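Cell morphology under inverted microscope after pretreatment and 600 μM H₂O₂; DMSO below 0.1%.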

Series [5] concerns SH-SY5Y. The series is described as follows: Protection against H2O2-induced oxidative stress in human SH-SY5Y cells assessed as reduction in reactive oxygen species level preincubated for 6 hrs followed by H2O2 addition and measured after 24 hrs by DHE dye based inverted microscopic analysis. It counts as functional, cell-based.
In series [6] the test system is SH-SY5Y. The experiment in a line: Protection against H2O2-induced mitochondrial dysfunction in human SH-SY5Y cells assessed as increase in mitochondrial membrane potential at 1 to 10 uM preincubated for 6 hrs followed by H2O2 addition and measured after 24 hrs by Rh123 staining based inverted microscopic analysis. It counts as functional, cell-based. A digest of the protocol: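 ΔΨm examined by inverted fluorescence microscopy and flow cytometry after pretreatment (1, 10 μM) and 600 μM H₂O₂. Reported as % of control. Mean ± S.E.M., three independent experiments.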

Series [7] concerns SH-SY5Y. The series is described as follows: Protection against H2O2-induced apoptosis in human SH-SY5Y cells assessed as viable cells at 1 uM preincubated for 6 hrs followed by H2O2 addition and measured after 24 hrs by Annexin V-FITC/propidium iodide staining based flow cytometry (reference value: 12.4%). It counts as functional. As to conditions: read-out: Activity.
Series [8] can be described thus: Induction of apoptosis in non-stimulated human SH-SY5Y cells assessed as viable cells at 10 uM measured after 6 hrs by Annexin V-FITC/propidium iodide staining based flow cytometry (reference value: 92.5%). The format is cell-based. As to conditions: read-out: Activity.
For series [9], the system named is Mus musculus. The experiment in a line: Anti-parkinson's activity in MPTP-induced C57Bl/6 mouse model of Parkinson's disease assessed as increase in tyrosine hydroxylase expression in substantia nigra at 10 to 20 mg/kg, ig pretreated for 10 days followed by MPTP challenge measured 10 days post MPTP addition by Western blot analysis. It counts as functional, organism-based. The gist of the method: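 Tissue taken 10 days after MPTP injection from mice dosed orally with 1 (10 or 20 mg/kg). TH in SNpc and striatum by western blot, and by DAB immunostaining. Three of the mice per group analysed. Mean ± S.D., n = 6 mice/group.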

The test system of series [10] is Mus musculus. The series is described as follows: Anti-parkinson's activity in MPTP-induced C57Bl/6 mouse model of Parkinson's disease assessed as increase in SOD activity in substantia nigra administered intragastrically pretreated for 10 days followed by MPTP challenge measured 10 days post MPTP addition by xanthine oxidase method. It counts as functional, organism-based. The gist of the method: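 Striatum and SNpc from MPTP-treated mice dosed orally with 1 at 10 or 20 mg/kg. MDA level and SOD activity measured. Mean ± S.D., n = 6 mice/group.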

Series [11] can be described thus: Volume of distribution at steady state in Sprague-Dawley rat at 25 mg/kg, po by LC-MS/MS analysis. It counts as ADME, organism-based. The note with it: in vivo. The gist of the method: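 Male Sprague–Dawley rats (n = 3) dosed i.v. 5 mg/kg (5% DMSO, 2% F68, 93% saline) or p.o. 25 mg/kg (0.5% methylcellulose, 1% Tween 80). Orbital blood at 0.083–24 h (12 points). Plasma concentration–time profiles gave Cl, Vdss, AUC, T1/2, Tmax, Cmax, MRT and absolute F.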

Series [12] is described as follows: Half life in Sprague-Dawley rat at 25 mg/kg, po by LC-MS/MS analysis. As to conditions: in vivo. It counts as ADME, organism-based. The gist of the method:
(§1)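 Male Sprague–Dawley rats dosed with 1 at 5 mg/kg i.v. (vehicle 5% DMSO, 2% F68, 93% saline) or 25 mg/kg p.o. (0.5% methylcellulose with 1% Tween 80). Orbital blood sampled at 0.083–24 h, 12 time points. Plasma PK parameters derived. Mean ± SD, n = 3.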

Series [13] is described as follows: Cmax in Sprague-Dawley rat at 25 mg/kg, po by LC-MS/MS analysis. The format is ADME, organism-based. Also on record: dose 25 mg/kg, route oral. The note with it: in vivo. A digest of the protocol:
as §1

Series [14] can be described thus: MRT in Sprague-Dawley rat at 25 mg/kg, po by LC-MS/MS analysis. The format is ADME, organism-based. The note with it: in vivo. The gist of the method:
as §1

Series [15] is described as follows: MRT in Sprague-Dawley rat at 5 mg/kg, iv by LC-MS/MS analysis. As to conditions: in vivo. It counts as ADME, organism-based. The gist of the method:
as §1

Series [16] can be described thus: Activation of PI3K/Akt/mTOR signaling in human SH-SY5Y cells assessed as up regulation of H2O2-induced HO-1 expression at 10 uM preincubated for 6 hrs followed by H2O2 addition and after 24 hrs by Western blot analysis (reference value: 181.53 +/- 24.67%). It counts as cell-based. A digest of the protocol:
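SH-SY5Y cells pretreated 6 h with 1 (1 or 10 μM), then exposed to 600 μM H₂O₂ for 24 h. HO-1 measured by western blot with densitometry and expressed as % of control. Mean ± S.E.M., three independent experiments.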

The subject of series [17] is SH-SY5Y. The series is described as follows: Neuroprotection against H2O2-induced cell death in human SH-SY5Y cells at 10 uM preincubated for 6 hrs followed by H2O2 addition and measured after 24 hrs in presence of HO-1 inhibitor ZnPPIX by MTT assay. It counts as functional, cell-based. The gist of the method: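 Cells pretreated with ZnPPIX (10 μM) for 1 h and with 1 (10 μM) for 6 h, then exposed to 600 μM H₂O₂ for 24 h. Viability by MTT. Mean ± S.E.M., three independent experiments.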

The nature of series [18]: Activation of PI3K/Akt/mTOR signaling in human SH-SY5Y cells assessed as up regulation of H2O2-induced HO-1 expression at 10 uM preincubated for 6 hrs followed by H2O2 addition and after 24 hrs in presence of JNK inhibitor SP600125 by Western blot analysis. The format is cell-based. The gist of the method: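 SH-SY5Y cells preincubated 1 h with one inhibitor: SB203580 10 μM, LY294002 5 μM, U0126 10 μM, SP600125 5 μM or rapamycin 100 nM. Then 1 (10 μM) for 6 h, then 600 μM H₂O₂. HO-1 measured by western blot and densitometry. Mean ± S.E.M., three independent experiments.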

Series [19] relates to SH-SY5Y. The series is described as follows: Neuroprotection against H2O2-induced cell death in human SH-SY5Y cells assessed as cell viability at 10 uM preincubated for 6 hrs followed by H2O2 addition and measured after 24 hrs in presence of PI3K/Akt/mTOR inhibitor LY294002 by MTT assay relative to control. The format is functional. The note with it: read-out: Activity. The gist of the method:
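SH-SY5Y cells preincubated 1 h with LY294002 (5 μM) or rapamycin (100 nM). Then 1 (10 μM) for 6 h, then 600 μM H₂O₂. Viability by MTT. Mean ± S.E.M., three independent experiments.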

Active and inactive are the calls of the source. The rule behind the calls is not given here. Bounds are passed on as bounds.

Turning to `COC(=O)[C@H](Cc1ccccc1)NC(=O)/C=C/c1ccc(O)c(O)c1` [N-CAFFEOYL-PHENYLALANINE METHYL ESTER], the Activity is more than 50% in [1]; 269.12 U/L in [2]; “Non-Toxic” in series [3]; “Dose-dependent effect” in series [5]; “Dose-dependent effect” in series [10]; 325% in [16]. Further, the outcome in series [4], in series [6], in [9] and in series [18] was Active. In addition, the viability at 1 µM in series [7] worked out at 72%. Also, the viability at 6 h, 10 µM in [8] came to 94.8%. This compound yielded a Vdss in series [11] of 5.98 L/kg. The half-life in series [12] was 2.7 h. In addition, in [13], the Cmax came out at 808 ng/mL. The results for the MRT in [14] and in [15] were 3.06 h and 1.45 h, respectively. The result in series [17] was inactive. In addition, the viability at 10 µM in series [19] was determined as 60.5%.
